FLuc inhib CS: Photinus pyralis luciferase inhibition counter-screen. P08659. ATPLite firefly luciferase biochemical luminescence, 10 min. 200,000 tested, 1.5% active. inhibition, % at 10 µM;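 active = inhibition above about 50% when tested at 10 µM, limit read from the data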
Target sequence (P08659 whole entry, looked up): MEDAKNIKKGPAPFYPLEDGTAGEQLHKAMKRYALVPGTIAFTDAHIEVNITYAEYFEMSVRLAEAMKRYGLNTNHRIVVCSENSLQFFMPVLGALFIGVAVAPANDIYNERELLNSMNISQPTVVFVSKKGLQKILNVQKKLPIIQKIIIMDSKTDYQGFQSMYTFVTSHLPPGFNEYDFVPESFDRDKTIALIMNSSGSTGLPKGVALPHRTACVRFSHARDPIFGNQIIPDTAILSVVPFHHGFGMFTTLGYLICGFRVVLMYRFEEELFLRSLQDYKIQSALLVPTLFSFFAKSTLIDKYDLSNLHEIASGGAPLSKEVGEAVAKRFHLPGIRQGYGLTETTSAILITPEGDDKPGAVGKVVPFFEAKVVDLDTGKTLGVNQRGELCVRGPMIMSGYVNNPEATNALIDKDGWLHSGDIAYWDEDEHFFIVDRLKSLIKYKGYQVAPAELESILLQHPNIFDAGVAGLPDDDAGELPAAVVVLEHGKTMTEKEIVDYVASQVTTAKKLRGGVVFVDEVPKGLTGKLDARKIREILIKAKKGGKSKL
NF-kB neuron act: raises NF-kB expression in human neuronal cells; 190,000 tested, 1.6% active; NF-kB reporter expression; hits give high values; fold change at 12.5 µM; AID 1239; in the data active = fold change above about 3.3
APP 5'UTR act: activates APP 5'UTR luciferase reporter; SH-SY5Y APP 5'UTR luciferase reporter, luminescence; zero percent = DMSO vehicle wells; activation, % at 2 µM; 190,000 tested, 1% active; AID 1276;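 active = activation above a set limit, based on mean plus 3 SD of controls, cut at about 140% in these data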
STAT1 act: activators of IFN-gamma induced STAT1 signaling. NIH 3T3 STAT1-luciferase reporter, luminescence; 100% = IFN-gamma alone, no compound. activation (% of control), % at 5.5 µM. 200,000 tested, 2.6% active;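 active = activation above the screen-wide mean activation plus 3 SD, cut at about 130% in these data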
FLuc stim CS: firefly luciferase counter-screen for stimulation assays. AID 1027. P08659. ATPlite luciferase biochemical, luminescence, 10 min; 0 = ATP-free wells, 1 = DMSO control. activation factor at 10 µM. 200,000 tested, under 10 active;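 active = luciferase activation factor, scaled between plate controls, of at least 2 with compound at 10 µM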
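assay system = Luciferase/luciferin detection reagent, cell-free biochemical luciferase assay | also added = ATP substrate | times = 10 min post-reagent at room temperature | measured by = luminescence from luciferase reaction | measure = luciferase activation, seen as luminescence increase over controls | benchmarks = low control with PBS replacing ATP, high control enzyme plus ATP without compound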
STAT1 activ conf: STAT1 activation, confirmation assay; NIH 3T3 STAT1-luciferase reporter, IFN-gamma potentiation, luminescence; 100% = IFN-gamma EC80 alone, no compound; 1,200 tested, 97% active; activation (% of control), % at 5.7 µM; shares compounds with STAT1 act;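 active = activation above a set limit carried over from the earlier primary STAT1 screen, cut at about 140% in these data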
NFkB act: counter-screen for STAT1 activators: NF-kappaB activation; shares compounds with STAT1 act; AID 1306; 1,200 tested, 43% active; HEK293T NF-kB luciferase reporter, TNF-alpha stimulated, luminescence; 100% = TNF-alpha with vehicle only; activation (% of control), % at 5.7 µM;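 active = activation above the mean of solvent-only control wells plus 3 SD, set per campaign, cut at about 130% in these data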;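 also: TNF-alpha given at a submaximal dose yielding about 80% of full reporter signal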
STAT3 act 2: counter-screen for STAT1 activators: human STAT3 activation; shares compounds with STAT1 act; U3A cells STAT3-luciferase reporter, IL-6, luminescence; cells lack STAT1; 100 = IL-6 alone, no compound effect; activation (% of control), % at 5.7 µM; 1,200 tested, 46% active; AID 1316;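 active = activation above the solvent-only control well mean plus 3 SD, set per plate batch, cut at about 110% in these data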;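 also: higher means more STAT3 reporter activation so hits are non-selective activators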
Numbers stand for hits. Hits are enriched below; roughly 4.1% of the tested compounds scored in any of these assays.

Cc1csc(NC(=O)c2ccc(C)c([N+](=O)[O-])c2)n1 was read as FLuc inhib CS inactive, NF-kB neuron act 5.6, APP 5'UTR act 172, STAT1 act 184, FLuc stim CS inactive, STAT1 activ conf 236, NFkB act inactive and STAT3 act 2 inactive.
`COc1ccc(OC)c(-c2nnc(NC(=O)C(C)Sc3nncn3C)s2)c1` (stereo not drawn) gave FLuc inhib CS inactive, NF-kB neuron act inactive, APP 5'UTR act inactive, STAT1 act inactive and FLuc stim CS inactive.
For CC(=O)c1ccc(S(=O)c2ccccc2)cc1 (stereo not drawn) the results were FLuc inhib CS inactive, NF-kB neuron act inactive, APP 5'UTR act inactive, STAT1 act inactive and FLuc stim CS inactive.
Screening CCCNC(=O)c1cc(-c2ccc(OC)cc2)on1 returned FLuc inhib CS inactive, NF-kB neuron act 6.8, APP 5'UTR act inactive, STAT1 act 152, FLuc stim CS inactive, STAT1 activ conf 170, NFkB act 134 and STAT3 act 2 inactive.
For Cc1ccc(C)c(N(CC(=O)Nc2ccc(-c3nc4ccc(C)cc4s3)cc2)S(C)(=O)=O)c1 the results were FLuc inhib CS inactive, NF-kB neuron act inactive, APP 5'UTR act inactive, STAT1 act inactive and FLuc stim CS inactive.
`CCc1ccc(C(=O)CN2CCSC2=N)cc1` gave FLuc inhib CS 63, NF-kB neuron act 7.9, APP 5'UTR act inactive, STAT1 act 159, FLuc stim CS inactive, STAT1 activ conf 209, NFkB act 136 and STAT3 act 2 inactive.
`Cc1ccc(NCCC(=O)c2cccs2)cc1Cl` gave FLuc inhib CS inactive, NF-kB neuron act inactive, APP 5'UTR act inactive, STAT1 act inactive and FLuc stim CS inactive.
`Cc1csc(NC(=O)C2COc3ccccc3O2)n1` (stereo not drawn) gave FLuc inhib CS inactive, NF-kB neuron act inactive, APP 5'UTR act 149, STAT1 act 160, FLuc stim CS inactive, STAT1 activ conf 198, NFkB act inactive and STAT3 act 2 inactive.
O=C(c1nc2ccccn2c1CN1CCCC(c2nc3ccccc3o2)C1)N1CCCC1 (stereo not drawn) was read as FLuc inhib CS inactive, NF-kB neuron act inactive, APP 5'UTR act inactive, STAT1 act inactive and FLuc stim CS inactive.
`COc1ccc(C2C(=O)c3ccccc3C2=O)c(OC)c1` gave FLuc inhib CS inactive, NF-kB neuron act inactive, APP 5'UTR act inactive, STAT1 act inactive and FLuc stim CS inactive.
CN(/N=C/c1ccncc1)c1cnc2ccccc2n1 was read as FLuc inhib CS 56, NF-kB neuron act 3.7, APP 5'UTR act 181, STAT1 act 153, FLuc stim CS inactive, STAT1 activ conf 195, NFkB act inactive and STAT3 act 2 124.
`CCCCOc1ccc(-c2csc(N)n2)cc1[N+](=O)[O-]` gave FLuc inhib CS inactive, NF-kB neuron act 5.4, APP 5'UTR act 142, STAT1 act 156, FLuc stim CS inactive, STAT1 activ conf 192, NFkB act 141 and STAT3 act 2 inactive.
For COc1ccc(CNC(=O)c2ccc(C(C)C)cc2)cc1 the results were FLuc inhib CS inactive, NF-kB neuron act 3.7, APP 5'UTR act inactive, STAT1 act 151, FLuc stim CS inactive, STAT1 activ conf 177, NFkB act 144 and STAT3 act 2 128.
`CN(c1ccc(F)cc1)S(=O)(=O)c1ccc(Cl)c(C(=O)OCC(=O)NCc2ccco2)c1` gave FLuc inhib CS inactive, NF-kB neuron act inactive, APP 5'UTR act inactive, STAT1 act inactive and FLuc stim CS inactive.
O=C(O)CSc1ccc2ccccc2n1 was read as FLuc inhib CS inactive, NF-kB neuron act inactive, APP 5'UTR act inactive, STAT1 act inactive and FLuc stim CS inactive.
COc1cccc([C@@H]2Oc3ccc(OC)cc3C(=O)[C@H]2OC(=O)NCc2ccc3c(c2)OCO3)c1 was read as FLuc inhib CS inactive, NF-kB neuron act inactive, APP 5'UTR act inactive, STAT1 act inactive and FLuc stim CS inactive.

Screens from PubChem BioAssay.
